Values belong to the compound of their own block, whether it stands above or below them. Activity calls are given as the source filed them. The rule behind the calls is not given here.
How the values were obtained:
[1] = molecular target: T1, 5-hydroxytryptamine receptor 6 (Homo sapiens, UniProt P50406); test: Antagonist activity at human recombinant 5HT6 receptor expressed in HEK293 cells assessed as inhibition of serotonin-induced cAMP production after 2 hrs; format: functional, cell-based
Procedure, shortened: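 Tetracycline-induced (1 ug/mL, day before) T-Rex HEK cells expressing 5-HT6R, EDTA-harvested, in HBSS/5 mM HEPES pH 7.4/0.05% BSA with IBMX; ~4000 cells/well. Compound premixed with serotonin (final 10 nM, 0.32% DMSO), 2 h; cAMP by LANCE kit. Duplicates; 4-parameter IC50; Ki = IC50/(1+[Ag]/EC50), serotonin EC50 measured on same plates.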

[2] = molecular target: T1, 5-hydroxytryptamine receptor 6; test: Displacement of [3H]lysergic acid diethylamide from human recombinant 5HT6 receptor
Homo sapiens = organism: Homo sapiens; test: Ratio of Ki for human recombinant 5HT6 receptor to Ki for human recombinant 5HT2B receptor
HEK293 = test: Ratio of IC50 for human recombinant 5HT6 receptor expressed in human HEK293 cells to IC50 for human recombinant 5HT2B receptor expressed in human HEK293 cells; format: cell-based
Procedure, shortened: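 5-HT6 arm: tetracycline-induced (1 ug/mL, day before) T-Rex 5-HT6R-HEK cells, ~4000 cells/well in HBSS/5 mM HEPES pH 7.4/0.05% BSA, 500 µM IBMX final; compound with 10 nM serotonin, 2 h; cAMP by LANCE TR-FRET. 5-HT2B arm: Fura-2-loaded 5-HT2BR-HEK cells in cuvette, 340/380 nm excitation, 510 nm emission, response to 5 µM α-methylserotonin. IC50 from 4-parameter fits, duplicates.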

[3] = molecular target: Voltage-gated inwardly rectifying potassium channel KCNH2 (Homo sapiens, UniProt Q12809); test: Antagonist activity at human ERG by patch clamp method; format: functional
[4] = molecular target: 5-hydroxytryptamine receptor 1A (Homo sapiens) (UniProt P08908); test: Binding affinity to 5HT1A receptor at 10 uM by radioligand binding assay
Procedure, shortened: (§1)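 Outsourced competitive radioligand displacement against target-specific labelled ligands, using the contractor's own protocol for each target. Single test concentration; duplicates, mean ± SD.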

[5] = molecular target: 5-hydroxytryptamine receptor 1B (Homo sapiens) (UniProt P28222); test: Binding affinity to 5HT1B receptor at 10 uM by radioligand binding assay; procedure, shortened: as §1
[6] = molecular target: 5-hydroxytryptamine receptor 2C (Homo sapiens) (UniProt P28335); test: Binding affinity to 5HT2C receptor at 10 uM by radioligand binding assay; procedure, shortened: as §1
[7] = molecular target: 5-hydroxytryptamine receptor 3A (Homo sapiens) (UniProt P46098); test: Binding affinity to 5HT3 receptor at 10 uM by radioligand binding assay; procedure, shortened: as §1
[8] = molecular target: Alpha-1A adrenergic receptor (Homo sapiens) (UniProt P35348); test: Binding affinity to Adrenergic alpha1A receptor at 10 uM by radioligand binding assay; procedure, shortened: as §1
[9] = molecular target: Alpha-1B adrenergic receptor (Homo sapiens) (UniProt P35368); test: Binding affinity to Adrenergic Alpha-1B receptor at 10 uM by radioligand binding assay; procedure, shortened: as §1
[10] = molecular target: Alpha-1D adrenergic receptor (Homo sapiens) (UniProt P25100); test: Binding affinity to Adrenergic Alpha-1D receptor at 10 uM by radioligand binding assay; procedure, shortened: as §1
[11] = Binding affinity to sigma2 receptor at 10 uM by radioligand binding assay
Procedure, shortened: (§2)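 Panel screen of 56 targets (GPCRs, ion channels, transporters) run by a contract lab under its own protocols; each target scored by competition of a single 10 µM compound concentration with its target-specific radioligand, given as percent displacement; duplicates, mean ± SD.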

[12] = molecular target: Adenosine receptor A1 (Homo sapiens) (UniProt P30542); test: Binding affinity to Adenosinergic A1 receptor at 10 uM by radioligand binding assay; procedure, shortened: as §1
[13] = molecular target: Adenosine receptor A2a (Homo sapiens) (UniProt P29274); test: Binding affinity to Adenosinergic A2A receptor at 10 uM by radioligand binding assay; procedure, shortened: as §1
[14] = molecular target: Muscarinic acetylcholine receptor M1 (Homo sapiens) (UniProt P11229); test: Binding affinity to Muscarinic M1 receptor at 10 uM by radioligand binding assay; procedure, shortened: as §1
[15] = molecular target: Muscarinic acetylcholine receptor M2 (Homo sapiens) (UniProt P08172); test: Binding affinity to Muscarinic M2 receptor at 10 uM by radioligand binding assay; procedure, shortened: as §1
[16] = molecular target: Muscarinic acetylcholine receptor M3 (Homo sapiens) (UniProt P20309); test: Binding affinity to Muscarinic M3 receptor at 10 uM by radioligand binding assay; procedure, shortened: as §1
[17] = molecular target: Substance-P receptor (Homo sapiens) (UniProt P25103); test: Binding affinity to tachykinin NK1 receptor at 10 uM by radioligand binding assay; procedure, shortened: as §2
[18] = molecular target: Neuropeptide Y receptor type 1 (Homo sapiens) (UniProt P25929); test: Binding affinity to Neuropeptide Y Y1 receptor at 10 uM by radioligand binding assay; procedure, shortened: as §1
[19] = molecular target: Neuropeptide Y receptor type 2 (Homo sapiens) (UniProt P49146); test: Binding affinity to Neuropeptide Y Y2 receptor at 10 uM by radioligand binding assay; procedure, shortened: as §1
[20] = Binding affinity to Nicotinic receptor at 10 uM by radioligand binding assay; procedure, shortened: as §1
[21] = molecular target: Sodium-dependent noradrenaline transporter (Homo sapiens) (UniProt P23975); test: Binding affinity to norepinephrine transporter at 10 uM by radioligand binding assay; procedure, shortened: as §2
[22] = molecular target: Sodium-dependent dopamine transporter (Homo sapiens) (UniProt Q01959); test: Binding affinity to Dopamine transporter at 10 uM by radioligand binding assay; procedure, shortened: as §1
[23] = Binding affinity to GABA transporter at 10 uM by radioligand binding assay; procedure, shortened: as §1
[24] = molecular target: Sodium-dependent serotonin transporter (Homo sapiens) (UniProt P31645); test: Binding affinity to Serotonin transporter at 10 uM by radioligand binding assay; procedure, shortened: as §2
[25] = molecular target: Sodium- and chloride-dependent glycine transporter 2 (Homo sapiens) (UniProt Q9Y345); test: Binding affinity to Glycine transporter at 10 uM by radioligand binding assay; procedure, shortened: as §1
[26] = molecular target: Alpha-2A adrenergic receptor (Homo sapiens) (UniProt P08913); test: Binding affinity to Adrenergic alpha2A receptor at 10 uM by radioligand binding assay; procedure, shortened: as §1
[27] = molecular target: D(1A) dopamine receptor (Homo sapiens) (UniProt P21728); test: Binding affinity to Dopaminergic D1 receptor at 10 uM by radioligand binding assay; procedure, shortened: as §1
[28] = molecular target: D(2) dopamine receptor (Homo sapiens) (UniProt P14416); test: Binding affinity to Dopaminergic D2L receptor at 10 uM by radioligand binding assay; procedure, shortened: as §1
[29] = molecular target: D(3) dopamine receptor (Homo sapiens) (UniProt P35462); test: Binding affinity to Dopaminergic D3 receptor at 10 uM by radioligand binding assay; procedure, shortened: as §1
[30] = Binding affinity to Dopaminergic D4.2 receptor at 10 uM by radioligand binding assay; procedure, shortened: as §1
[31] = molecular target: D(4) dopamine receptor (Homo sapiens) (UniProt P21917); test: Binding affinity to Dopaminergic D4.4 receptor at 10 uM by radioligand binding assay; procedure, shortened: as §1
[32] = Binding affinity to Dopaminergic D4.7 receptor at 10 uM by radioligand binding assay; procedure, shortened: as §1
[33] = molecular target: Histamine H1 receptor (Homo sapiens) (UniProt P35367); test: Binding affinity to Histaminergic H1 receptor at 10 uM by radioligand binding assay; procedure, shortened: as §1
[34] = molecular target: Histamine H2 receptor (Homo sapiens) (UniProt P25021); test: Binding affinity to Histaminergic H2 receptor at 10 uM by radioligand binding assay; procedure, shortened: as §1
[35] = molecular target: Histamine H3 receptor (Homo sapiens) (UniProt Q9Y5N1); test: Binding affinity to Histaminergic H3 receptor at 10 uM by radioligand binding assay; procedure, shortened: as §1
[36] = Binding affinity to imidazoline I2 receptor at 10 uM by radioligand binding assay; procedure, shortened: as §2
[37] = molecular target: Sigma non-opioid intracellular receptor 1 (Homo sapiens) (UniProt Q99720); test: Binding affinity to sigma 1 receptor at 10 uM by radioligand binding assay; procedure, shortened: as §2
[38] = Binding affinity to L-type calcium channel bezothiazepine binding site at 10 uM by radioligand binding assay; procedure, shortened: as §1
[39] = Binding affinity to L-type calcium channel dihydropyridine binding site at 10 uM by radioligand binding assay; procedure, shortened: as §1
[40] = Binding affinity to N-type calcium channel at 10 uM by radioligand binding assay; procedure, shortened: as §1
[41] = Binding affinity to Potassium channel at 10 uM by radioligand binding assay; procedure, shortened: as §2
[42] = Binding affinity to Sodium channel at 10 uM by radioligand binding assay; procedure, shortened: as §2
[43] = molecular target: Death-associated protein kinase 1 (Homo sapiens) (UniProt P53355); test: Binding affinity to DAPK1 at 10 uM by radioligand binding assay; procedure, shortened: as §1
[44] = molecular target: Death-associated protein kinase 2 (Homo sapiens) (UniProt Q9UIK4); test: Binding affinity to DAPK2 at 10 uM by radioligand binding assay; procedure, shortened: as §1
[45] = molecular target: Death-associated protein kinase 3 (Homo sapiens) (UniProt O43293); test: Binding affinity to DAPK3 at 10 uM by radioligand binding assay; procedure, shortened: as §1
[46] = molecular target: Mitogen-activated protein kinase 8 (Homo sapiens) (UniProt P45983); test: Binding affinity to MAPK8 at 10 uM by radioligand binding assay; procedure, shortened: as §1
[47] = molecular target: Mitogen-activated protein kinase 10 (Homo sapiens) (UniProt P53779); test: Binding affinity to MAPK10 at 10 uM by radioligand binding assay; procedure, shortened: as §1
[48] = Binding affinity to AMPA receptor at 10 uM by radioligand binding assay; procedure, shortened: as §1
[49] = Binding affinity to Kainate receptor at 10 uM by radioligand binding assay; procedure, shortened: as §1
[50] = Binding affinity to NMDA receptor glycine binding site at 10 uM by radioligand binding assay; procedure, shortened: as §1
[51] = Binding affinity to NMDA receptor phencyclidine binding site at 10 uM by radioligand binding assay; procedure, shortened: as §1
[52] = Binding affinity to GABAB receptor at 10 uM by radioligand binding assay; procedure, shortened: as §1
[53] = Binding affinity to GABAA receptor flunitrazepam binding site at 10 uM by radioligand binding assay; procedure, shortened: as §1
[54] = Binding affinity to GABAA receptor Ro-15-1788 binding site at 10 uM by radioligand binding assay; procedure, shortened: as §1
[55] = molecular target: D(2) dopamine receptor (Homo sapiens) (UniProt P14416); test: Binding affinity to Dopaminergic D2S receptor at 10 uM by radioligand binding assay; procedure, shortened: as §1
[56] = molecular target: Cyclin-dependent kinase 5 (Homo sapiens) (UniProt Q00535); test: Binding affinity to CDK5 at 10 uM by radioligand binding assay; procedure, shortened: as §1

T1 sequence (P50406 whole entry): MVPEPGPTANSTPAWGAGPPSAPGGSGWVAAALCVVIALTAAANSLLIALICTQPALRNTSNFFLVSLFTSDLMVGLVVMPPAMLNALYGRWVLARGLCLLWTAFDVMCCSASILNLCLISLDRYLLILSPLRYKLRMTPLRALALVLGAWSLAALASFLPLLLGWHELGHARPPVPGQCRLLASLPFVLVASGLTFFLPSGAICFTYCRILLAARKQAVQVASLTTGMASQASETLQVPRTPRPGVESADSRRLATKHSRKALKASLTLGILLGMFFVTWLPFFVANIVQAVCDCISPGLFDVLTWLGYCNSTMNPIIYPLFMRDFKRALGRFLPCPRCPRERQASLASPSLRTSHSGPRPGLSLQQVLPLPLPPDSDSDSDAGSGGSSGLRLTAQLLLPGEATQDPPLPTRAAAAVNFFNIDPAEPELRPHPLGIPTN
D(2) dopamine receptor (Homo sapiens), sequence (P14416 whole entry): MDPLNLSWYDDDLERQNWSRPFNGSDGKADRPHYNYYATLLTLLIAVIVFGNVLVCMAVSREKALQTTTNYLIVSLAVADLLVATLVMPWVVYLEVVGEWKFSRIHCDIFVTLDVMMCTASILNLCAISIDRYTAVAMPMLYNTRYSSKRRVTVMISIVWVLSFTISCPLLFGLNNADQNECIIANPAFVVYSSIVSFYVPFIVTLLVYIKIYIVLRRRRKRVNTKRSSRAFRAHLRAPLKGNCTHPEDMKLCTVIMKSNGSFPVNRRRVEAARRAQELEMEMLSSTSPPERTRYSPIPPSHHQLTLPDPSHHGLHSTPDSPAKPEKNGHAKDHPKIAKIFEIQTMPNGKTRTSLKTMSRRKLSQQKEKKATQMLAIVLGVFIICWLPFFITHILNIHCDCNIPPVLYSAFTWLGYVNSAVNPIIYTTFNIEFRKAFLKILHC
Death-associated protein kinase 1 (Homo sapiens), sequence (P53355 whole entry, looked up): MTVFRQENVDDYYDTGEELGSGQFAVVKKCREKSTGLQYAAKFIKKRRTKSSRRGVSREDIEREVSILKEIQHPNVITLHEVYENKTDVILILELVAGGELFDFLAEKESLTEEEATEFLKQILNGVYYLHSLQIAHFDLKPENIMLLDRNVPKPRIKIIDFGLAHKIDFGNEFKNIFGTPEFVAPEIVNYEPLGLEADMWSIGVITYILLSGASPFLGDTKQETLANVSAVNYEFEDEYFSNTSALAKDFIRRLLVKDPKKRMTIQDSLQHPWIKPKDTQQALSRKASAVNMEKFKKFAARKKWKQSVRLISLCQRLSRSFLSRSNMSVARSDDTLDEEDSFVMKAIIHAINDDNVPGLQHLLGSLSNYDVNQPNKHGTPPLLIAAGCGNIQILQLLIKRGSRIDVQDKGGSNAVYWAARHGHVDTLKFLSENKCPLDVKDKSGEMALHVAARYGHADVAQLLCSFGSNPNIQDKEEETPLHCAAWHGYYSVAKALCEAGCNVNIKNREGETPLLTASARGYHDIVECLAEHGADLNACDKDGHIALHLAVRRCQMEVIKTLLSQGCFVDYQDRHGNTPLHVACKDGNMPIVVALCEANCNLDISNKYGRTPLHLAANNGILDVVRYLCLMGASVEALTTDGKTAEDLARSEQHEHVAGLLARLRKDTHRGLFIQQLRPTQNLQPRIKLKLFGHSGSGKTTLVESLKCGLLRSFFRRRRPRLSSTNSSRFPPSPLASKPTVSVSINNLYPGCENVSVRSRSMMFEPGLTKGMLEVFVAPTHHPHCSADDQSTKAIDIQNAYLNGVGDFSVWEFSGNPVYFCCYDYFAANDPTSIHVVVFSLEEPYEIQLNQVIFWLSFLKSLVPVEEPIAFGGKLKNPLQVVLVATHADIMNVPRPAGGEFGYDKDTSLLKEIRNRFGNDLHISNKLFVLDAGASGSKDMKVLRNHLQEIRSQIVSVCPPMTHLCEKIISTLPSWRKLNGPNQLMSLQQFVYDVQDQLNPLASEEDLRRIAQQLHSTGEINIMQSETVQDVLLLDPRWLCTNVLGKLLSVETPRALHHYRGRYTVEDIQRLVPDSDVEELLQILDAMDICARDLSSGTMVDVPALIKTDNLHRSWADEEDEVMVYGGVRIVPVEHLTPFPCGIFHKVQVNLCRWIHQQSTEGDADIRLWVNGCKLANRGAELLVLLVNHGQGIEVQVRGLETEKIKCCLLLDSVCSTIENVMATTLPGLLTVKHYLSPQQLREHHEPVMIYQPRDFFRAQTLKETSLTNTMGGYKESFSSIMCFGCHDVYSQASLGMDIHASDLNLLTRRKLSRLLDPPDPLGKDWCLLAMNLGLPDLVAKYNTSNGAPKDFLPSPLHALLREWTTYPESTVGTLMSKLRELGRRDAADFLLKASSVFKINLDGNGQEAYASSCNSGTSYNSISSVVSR
Sodium-dependent dopamine transporter (Homo sapiens), sequence (Q01959 whole entry): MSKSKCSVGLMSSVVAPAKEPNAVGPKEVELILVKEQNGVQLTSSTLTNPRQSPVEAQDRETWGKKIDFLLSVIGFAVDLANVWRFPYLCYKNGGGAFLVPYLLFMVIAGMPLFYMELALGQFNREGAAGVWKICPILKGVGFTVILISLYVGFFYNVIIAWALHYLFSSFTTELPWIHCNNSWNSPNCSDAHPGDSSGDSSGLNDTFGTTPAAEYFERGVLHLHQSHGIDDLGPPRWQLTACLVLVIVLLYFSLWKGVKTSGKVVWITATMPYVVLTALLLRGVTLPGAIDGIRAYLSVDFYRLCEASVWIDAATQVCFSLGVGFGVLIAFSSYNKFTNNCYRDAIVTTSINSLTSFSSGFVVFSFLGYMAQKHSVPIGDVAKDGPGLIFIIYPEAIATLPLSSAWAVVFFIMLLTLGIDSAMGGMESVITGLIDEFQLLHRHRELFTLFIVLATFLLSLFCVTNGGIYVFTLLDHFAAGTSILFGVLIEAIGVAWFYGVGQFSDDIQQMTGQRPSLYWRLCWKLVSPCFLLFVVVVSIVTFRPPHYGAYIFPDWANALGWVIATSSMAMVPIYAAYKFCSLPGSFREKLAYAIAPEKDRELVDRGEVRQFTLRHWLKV
Histamine H3 receptor (Homo sapiens), sequence (Q9Y5N1 whole entry): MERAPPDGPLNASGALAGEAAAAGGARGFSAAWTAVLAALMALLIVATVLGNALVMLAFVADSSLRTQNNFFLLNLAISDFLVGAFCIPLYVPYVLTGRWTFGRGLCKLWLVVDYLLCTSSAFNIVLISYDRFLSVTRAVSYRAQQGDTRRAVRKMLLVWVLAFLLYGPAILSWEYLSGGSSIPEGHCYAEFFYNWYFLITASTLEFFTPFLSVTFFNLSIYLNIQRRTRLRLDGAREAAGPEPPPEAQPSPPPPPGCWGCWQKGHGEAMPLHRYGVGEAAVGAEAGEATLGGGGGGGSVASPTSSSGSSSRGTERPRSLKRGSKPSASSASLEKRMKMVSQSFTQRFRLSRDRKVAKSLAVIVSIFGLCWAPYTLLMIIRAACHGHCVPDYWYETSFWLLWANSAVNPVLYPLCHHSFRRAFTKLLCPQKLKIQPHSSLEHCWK
Alpha-2A adrenergic receptor (Homo sapiens), sequence (P08913 whole entry): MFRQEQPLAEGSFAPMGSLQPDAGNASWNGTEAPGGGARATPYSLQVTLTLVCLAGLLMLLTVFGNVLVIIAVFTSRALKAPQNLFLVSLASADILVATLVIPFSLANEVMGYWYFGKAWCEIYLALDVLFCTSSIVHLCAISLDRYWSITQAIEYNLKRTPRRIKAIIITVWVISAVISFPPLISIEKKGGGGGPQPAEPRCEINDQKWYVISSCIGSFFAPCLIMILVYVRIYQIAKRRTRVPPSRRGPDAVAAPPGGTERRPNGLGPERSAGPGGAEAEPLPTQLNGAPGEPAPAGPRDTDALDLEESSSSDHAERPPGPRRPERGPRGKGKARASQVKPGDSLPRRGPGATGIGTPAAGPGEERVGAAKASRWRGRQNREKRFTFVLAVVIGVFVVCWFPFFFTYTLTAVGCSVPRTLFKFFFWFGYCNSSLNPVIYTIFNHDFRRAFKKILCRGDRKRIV
5-hydroxytryptamine receptor 3A (Homo sapiens), sequence (P46098 whole entry): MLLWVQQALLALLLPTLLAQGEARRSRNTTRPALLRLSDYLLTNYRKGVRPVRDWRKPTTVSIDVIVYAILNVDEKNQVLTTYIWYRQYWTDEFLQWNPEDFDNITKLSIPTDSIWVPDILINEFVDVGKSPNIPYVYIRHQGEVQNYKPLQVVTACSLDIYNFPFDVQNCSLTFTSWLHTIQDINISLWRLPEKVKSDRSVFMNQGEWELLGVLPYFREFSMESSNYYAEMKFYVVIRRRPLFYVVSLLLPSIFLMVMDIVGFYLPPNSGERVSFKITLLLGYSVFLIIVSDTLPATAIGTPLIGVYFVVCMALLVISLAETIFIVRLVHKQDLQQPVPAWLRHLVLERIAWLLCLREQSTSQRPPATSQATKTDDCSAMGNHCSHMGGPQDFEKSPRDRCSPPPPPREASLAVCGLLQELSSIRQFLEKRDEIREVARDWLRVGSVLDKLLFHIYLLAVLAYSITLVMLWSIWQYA
Death-associated protein kinase 2 (Homo sapiens), sequence (Q9UIK4 whole entry, looked up): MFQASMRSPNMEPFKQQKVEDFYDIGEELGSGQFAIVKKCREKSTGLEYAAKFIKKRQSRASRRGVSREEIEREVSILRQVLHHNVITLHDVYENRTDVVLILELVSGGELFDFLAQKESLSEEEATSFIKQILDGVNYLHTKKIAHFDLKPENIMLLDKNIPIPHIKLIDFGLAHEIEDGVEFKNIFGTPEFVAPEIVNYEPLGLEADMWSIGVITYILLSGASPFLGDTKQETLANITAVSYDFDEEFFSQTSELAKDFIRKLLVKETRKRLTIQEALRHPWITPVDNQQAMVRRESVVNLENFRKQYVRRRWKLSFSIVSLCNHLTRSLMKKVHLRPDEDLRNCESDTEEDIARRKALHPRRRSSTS
Adenosine receptor A1 (Homo sapiens), sequence (P30542 whole entry): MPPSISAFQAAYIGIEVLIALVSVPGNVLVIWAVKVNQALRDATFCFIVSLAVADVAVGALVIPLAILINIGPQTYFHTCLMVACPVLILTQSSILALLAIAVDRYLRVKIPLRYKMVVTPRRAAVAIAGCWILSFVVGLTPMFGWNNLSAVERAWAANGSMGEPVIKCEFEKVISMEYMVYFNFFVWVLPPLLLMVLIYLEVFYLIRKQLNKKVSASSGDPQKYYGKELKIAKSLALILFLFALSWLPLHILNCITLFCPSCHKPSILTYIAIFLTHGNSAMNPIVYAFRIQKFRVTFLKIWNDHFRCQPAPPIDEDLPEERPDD

Compound: Cc1cc(C)n2ncc(S(=O)(=O)c3ccccc3)c2n1
Ki [1]: 561 nM

Compound: CSc1nn2c(C)cc(C)nc2c1S(=O)(=O)c1ccccc1
Ki [2]: 2 nM

Compound: CNc1nn2c(C)cc(C)nc2c1S(=O)(=O)c1ccccc1
Ki [2]: 0.2 nM
Ratio (Homo sapiens): 5000
Ratio (HEK293): 1000
IC50 [3]: > 30000 nM
Activity [4]: inactive
Activity [5]: inactive
Activity [6]: inactive
Activity [7]: inactive
Activity [8]: inactive
Activity [9]: inactive
Activity [10]: inactive
Activity [11]: inactive
Activity [12]: inactive
Activity [13]: inactive
Activity [14]: inactive
Activity [15]: inactive
Activity [16]: inactive
Activity [17]: inactive
Activity [18]: inactive
Activity [19]: inactive
Activity [20]: inactive
Activity [21]: inactive
Activity [22]: inactive
Activity [23]: inactive
Activity [24]: inactive
Activity [25]: inactive
Activity [26]: inactive
Activity [27]: inactive
Activity [28]: inactive
Activity [29]: inactive
Activity [30]: inactive
Activity [31]: inactive
Activity [32]: inactive
Activity [33]: inactive
Activity [34]: inactive
Activity [35]: inactive
Activity [36]: inactive
Activity [37]: inactive
Activity [38]: inactive
Activity [39]: inactive
Activity [40]: inactive
Activity [41]: inactive
Activity [42]: inactive
Activity [43]: inactive
Activity [44]: inactive
Activity [45]: inactive
Activity [46]: inactive
Activity [47]: inactive
Activity [48]: inactive
Activity [49]: inactive
Activity [50]: inactive
Activity [51]: inactive
Activity [52]: inactive
Activity [53]: inactive
Activity [54]: inactive
Activity [55]: inactive
Activity [56]: inactive

Compound: Cc1cc(C)n2nc([S+](C)[O-])c(S(=O)(=O)c3ccccc3)c2n1 (configuration not stated)
Ki [1]: 2960 nM

Continued, values first:

Ki [1]: 489 nM
Compound: Cc1cc(C)n2nc(N(C)CCN(C)C)c(S(=O)(=O)c3ccccc3)c2n1

Ki [1]: 2200 nM
Compound: Cc1cc(C)n2nc(OCCN(C)C)c(S(=O)(=O)c3ccccc3)c2n1

Source: ChEMBL document CHEMBL1759918, “2-Substituted 5,6-dimethyl-3-phenylsulfonyl-pyrazolo[1,5-a]pyrimidines: new series of highly potent and specific serotonin 5-HT6 receptor antagonists” (Eur J Med Chem, 2011)
